Consider four compounds from ChEMBL document CHEMBL4038305, “Benzoxaborole Antimalarial Agents. Part 5. Lead Optimization of Novel Amide Pyrazinyloxy Benzoxaboroles and Identification of a Preclinical Candidate” (J Med Chem, 2017).

In general, IC50 refers to the concentration needed to halve the response being measured. In general, Tmax refers to the time at which the peak concentration occurs. The term AUC(0-inf) denotes total exposure, with the tail of the curve extrapolated.

Molecules are shown by their SMILES.

The test system of data set [1] is Plasmodium falciparum. Description: Antimalarial activity against chloroquine-sensitive Plasmodium falciparum 3D7 infected in human erythrocytes assessed as reduction in [3H]-hypoxanthine incorporation preincubated for 24 hrs followed by [3H]-hypoxanthine addition measured after 24 hrs by scintillation counting method. Format: functional, cell-based. The essentials:
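P. falciparum 3D7 cultures were exposed to the compound for 48 h, with atovaquone as the reference control. IC50 was taken from three replicates.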

The test system of data set [2] is Plasmodium falciparum. The experiment in a line: Antimalarial activity against chloroquine-resistant Plasmodium falciparum W2 infected in human erythrocytes after 48 hrs by YOYO-1 dye based flow cytometric analysis. The conditions noted are these: W2, 48 h. It counts as functional, cell-based. The gist of the method:
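P. falciparum W2 cultures were exposed to the compound for 48 h, with artemisinin and chloroquine as reference controls. IC50 was taken from two independent replicates.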

In data set [3] the test system is Plasmodium berghei. The experiment in a line: Antimalarial activity against Plasmodium berghei infected in Swiss Webster mouse assessed as mouse survival rate at 3.7 mg/kg administered once daily via oral gavage for 4 consecutive days beginning 1 hr after infection measured on day 4 post infection relative to control. It counts as functional. The essentials: (§1)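 P. berghei-infected erythrocytes taken from a previously infected mouse were injected intraperitoneally. Oral dosing, once daily for 4 consecutive days, began 1 h after infection, in polyethylene glycol 300/propylene glycol/water (55/25/20 by weight). Chloroquine at 30 mg/kg was the positive control, with a vehicle-only group. Percent survival was recorded daily from day 4 to day 20.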

Data set [4] deals with Plasmodium berghei. Description: Antimalarial activity against Plasmodium berghei infected in Swiss Webster mouse assessed as mouse survival rate at 100 mg/kg administered once daily via oral gavage for 4 consecutive days beginning 1 hr after infection measured on day 5 post infection relative to control. It counts as functional. The essentials:
(§2)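 Mice given an intraperitoneal injection of P. berghei-infected erythrocytes taken from a previously infected animal. Oral dosing once daily for 4 consecutive days, starting 1 h after infection. Vehicle: polyethylene glycol 300/propylene glycol/water (weight ratio 55/25/20). Percent survival recorded daily from day 4 to day 20. Chloroquine 30 mg/kg and vehicle-only groups served as controls.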

The test system of data set [5] is Plasmodium berghei. The experiment in a line: Antimalarial activity against Plasmodium berghei infected in Swiss Webster mouse assessed as mouse survival rate at 33 mg/kg administered once daily via oral gavage for 4 consecutive days beginning 1 hr after infection measured on day 5 post infection relative to control. It counts as functional. The gist of the method:
as §1

For data set [6], the system named is Plasmodium berghei. Description: Antimalarial activity against Plasmodium berghei infected in Swiss Webster mouse assessed as mouse survival rate at 11 mg/kg administered once daily via oral gavage for 4 consecutive days beginning 1 hr after infection measured on day 5 post infection relative to control. Format: functional. The gist of the method: as §1
Data set [7] relates to Plasmodium berghei. Description: Antimalarial activity against Plasmodium berghei infected in Swiss Webster mouse assessed as mouse survival rate at 0.4 mg/kg administered once daily via oral gavage for 4 consecutive days beginning 1 hr after infection measured on day 5 post infection relative to control. Format: functional. The essentials: as §2
The subject of data set [8] is Plasmodium berghei. The experiment in a line: Antimalarial activity against Plasmodium berghei infected in Swiss Webster mouse assessed as mouse survival rate at 100 mg/kg administered once daily via oral gavage for 4 consecutive days beginning 1 hr after infection measured on day 6 post infection relative to control. It counts as functional. The essentials: as §2

Data set [9] has as its system Plasmodium berghei. Description: Antimalarial activity against Plasmodium berghei infected in Swiss Webster mouse assessed as mouse survival rate at 0.1 mg/kg administered once daily via oral gavage for 4 consecutive days beginning 1 hr after infection measured on day 6 post infection relative to control. Format: functional. The essentials: as §2
For data set [10], the system named is Plasmodium berghei. The experiment in a line: Antimalarial activity against Plasmodium berghei infected in Swiss Webster mouse assessed as mouse survival rate at 11 mg/kg administered once daily via oral gavage for 4 consecutive days beginning 1 hr after infection measured on day 7 post infection relative to control. It counts as functional. The gist of the method:
as §1

Data set [11] deals with Plasmodium berghei. The experiment in a line: Antimalarial activity against Plasmodium berghei infected in Swiss Webster mouse assessed as mouse survival rate at 0.1 mg/kg administered once daily via oral gavage for 4 consecutive days beginning 1 hr after infection measured on day 7 post infection relative to control. It counts as functional. The essentials: as §2
For data set [12], the system named is Plasmodium berghei. Description: Antimalarial activity against Plasmodium berghei infected in Swiss Webster mouse assessed as mouse survival rate at 100 mg/kg administered once daily via oral gavage for 4 consecutive days beginning 1 hr after infection measured on day 8 post infection relative to control. It counts as functional. The gist of the method:
as §2

Data set [13] has as its system Plasmodium berghei. Description: Antimalarial activity against Plasmodium berghei infected in Swiss Webster mouse assessed as mouse survival rate at 100 mg/kg administered once daily via oral gavage for 4 consecutive days beginning 1 hr after infection measured on day 9 post infection relative to control. It counts as functional. The essentials: as §2
In data set [14] the test system is Plasmodium berghei. The experiment in a line: Antimalarial activity against Plasmodium berghei infected in Swiss Webster mouse assessed as mouse survival rate at 33 mg/kg administered once daily via oral gavage for 4 consecutive days beginning 1 hr after infection measured on day 9 post infection relative to control. It counts as functional. The gist of the method:
as §1

The subject of data set [15] is Plasmodium berghei. Description: Antimalarial activity against Plasmodium berghei infected in Swiss Webster mouse assessed as mouse survival rate at 11 mg/kg administered once daily via oral gavage for 4 consecutive days beginning 1 hr after infection measured on day 9 post infection relative to control. Format: functional. The gist of the method: as §1
Data set [16] relates to Plasmodium berghei. The experiment in a line: Antimalarial activity against Plasmodium berghei infected in Swiss Webster mouse assessed as mouse survival rate at 33 mg/kg administered once daily via oral gavage for 4 consecutive days beginning 1 hr after infection measured on day 10 post infection relative to control. It counts as functional. The gist of the method:
as §1

In data set [17] the test system is Plasmodium berghei. Description: Antimalarial activity against Plasmodium berghei infected in Swiss Webster mouse assessed as mouse survival rate at 100 mg/kg administered once daily via oral gavage for 4 consecutive days beginning 1 hr after infection measured on day 11 post infection relative to control. It counts as functional. The gist of the method: as §2

The subject of data set [18] is Plasmodium berghei. The experiment in a line: Antimalarial activity against Plasmodium berghei infected in Swiss Webster mouse assessed as mouse survival rate at 33 mg/kg administered once daily via oral gavage for 4 consecutive days beginning 1 hr after infection measured on day 11 post infection relative to control. It counts as functional. The essentials:
as §1

In data set [19] the test system is Plasmodium berghei. Description: Antimalarial activity against Plasmodium berghei infected in Swiss Webster mouse assessed as mouse survival rate at 33 mg/kg administered once daily via oral gavage for 4 consecutive days beginning 1 hr after infection measured on day 12 post infection relative to control. Format: functional. The gist of the method: as §1
For data set [20], the system named is Plasmodium berghei. Description: Antimalarial activity against Plasmodium berghei infected in Swiss Webster mouse assessed as mouse survival rate at 100 mg/kg administered once daily via oral gavage for 4 consecutive days beginning 1 hr after infection measured on day 13 post infection relative to control. Format: functional. The essentials:
as §2

In data set [21] the test system is Plasmodium berghei. The experiment in a line: Antimalarial activity against Plasmodium berghei infected in Swiss Webster mouse assessed as mouse survival rate administered once daily via oral gavage for 4 consecutive days beginning 1 hr after infection measured on day 4 post infection. Format: functional. The gist of the method:
as §2

A short description of data set [22]: Tmax in CD1 mouse plasma at 5 mg/kg, po via gavage by HPLC/MS analysis. It counts as ADME, organism-based. The gist of the method: (§3)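 Female CD-1 mice, male SD rats or beagle dogs given 5 mg/kg by iv injection or oral gavage. Formulation was PEG300/propylene glycol/water 55/25/20, pH 6. Blood samples analysed by HPLC–MS/MS; parameters include AUC0-inf extrapolated to infinity and terminal half-life.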

Data set [23] is described as follows: AUC (0 to infinity) in CD1 mouse at 5 mg/kg, po via gavage by HPLC/MS analysis. Format: ADME, organism-based. On the set-up: dose 5 mg/kg, time infinity, route oral. The conditions noted are these: in vivo.
Data set [24] is described as follows: Terminal half life in CD1 mouse at 5 mg/kg, iv by HPLC/MS analysis. The following applies: in vivo, read-out: beta t1/2 (converted). Format: ADME, organism-based. The gist of the method: as §3
Data set [25] relates to Plasmodium berghei. The experiment in a line: Antimalarial activity against Plasmodium berghei infected in Swiss Webster mouse assessed as mouse survival rate at 1.2 mg/kg administered once daily via oral gavage for 4 consecutive days beginning 1 hr after infection measured on day 6 post infection relative to control. Format: functional. The essentials:
as §2

The subject of data set [26] is Plasmodium berghei. Description: Antimalarial activity against Plasmodium berghei infected in Swiss Webster mouse assessed as mouse survival rate at 1.2 mg/kg administered once daily via oral gavage for 4 consecutive days beginning 1 hr after infection measured on day 7 post infection relative to control. It counts as functional. The gist of the method:
as §2

Turning to `Cc1c(Oc2cnc(C(=O)N3CC(O)(C(C)C)C3)cn2)ccc2c1B(O)OC2`, the IC50 in data set [1] was 57 nM; in [2], 40.7 nM. Moreover, the survival at 3.7 mg/kg in data set [3] came to 100%. In addition, the survival at 100 mg/kg in data set [4], in data set [8], in data set [12], in data set [13], in data set [17] and in [20] was 100% in each case. In addition, the survival at 33 mg/kg in data set [5], in data set [14], in data set [16], in [18] and in data set [19] was 100% in each case. Moreover, the results for the survival at 11 mg/kg in [6], in [10] and in data set [15] were 100%, 60% and 60%, respectively. For the same compound, the survival at 0.4 mg/kg in data set [7] came out at 100%. Besides, the survival at 0.1 mg/kg turned out to be 100% in data set [9] and 0% in [11]. Moreover, in data set [21], the ED90 came to 4.5 mg/kg.
As to `Cc1c(Oc2cnc(C(=O)N[C@@H](CO)CC(F)(F)F)cn2)ccc2c1B(O)OC2`, the results for the IC50 in data set [1] and in data set [2] were 149 nM and 82.2 nM, respectively. In addition, the Tmax in data set [22] is 1 h. In data set [23], the AUC(0-inf) turned out to be 13400 ng·h/mL. In data set [24], the half-life is 3 h. The survival at 3.7 mg/kg in [3] was 100%. For the same compound, the survival at 100 mg/kg in data set [4] turned out to be 100%; in [8], 100%; in data set [12] it was 100%; in [13], 100%; in data set [17] it was 0%. For the same compound, the survival at 33 mg/kg in data set [5] was found to be 100%; in [14], 100%; in data set [16], 60%; in [18] it was 0%. The survival at 11 mg/kg turned out to be 100% in data set [6] and 0% in [10]. In addition, the survival at 0.4 mg/kg in [7] was 100%. The survival at 1.2 mg/kg was 100% in data set [25] and 0% in data set [26]. For the same compound, the ED90 in data set [21] was 7.3 mg/kg.
As for `Cc1c(Oc2cnc(C(=O)N3CC(C)(O)C3)cn2)ccc2c1B(O)OC2`, the IC50 in [1] was determined as 43 nM; in [2], 32.6 nM. Moreover, in [22], the Tmax was 0.5 h. For the same compound, in data set [23], the AUC(0-inf) is 20700 ng·h/mL. For the same compound, in data set [24], the half-life was 7.1 h. Moreover, the survival at 3.7 mg/kg in data set [3] stood at 100%. Moreover, the survival at 100 mg/kg in data set [4], in data set [8], in data set [12], in data set [13], in data set [17] and in [20] was 100% each time. In addition, the survival at 33 mg/kg in data set [5], in data set [14], in data set [16], in data set [18] and in data set [19] was 100% each time. The survival at 11 mg/kg was determined as 100% in data set [6], 100% in data set [10] and 0% in data set [15]. For the same compound, the survival at 0.4 mg/kg in data set [7] came out at 100%. Also, the survival at 1.2 mg/kg in data set [25] was found to be 100%; in data set [26], 0%. Further, the survival at 0.1 mg/kg in [9] came to 100%; in [11], 0%. In data set [21], the ED90 was in the range of 1.9 to 1.92 mg/kg.
Regarding `CCCC1(O)CN(C(=O)c2cnc(Oc3ccc4c(c3C)B(O)OC4)cn2)C1`, the 50% inhibitory concentration (IC50) in data set [1] was determined as 54 nM; in [2], 15.9 nM. Moreover, the survival at 3.7 mg/kg in data set [3] came out at 100%. Also, the survival at 100 mg/kg in [4], in data set [8], in data set [12], in [13], in data set [17] and in data set [20] was 100% throughout. Further, the survival at 33 mg/kg in [5], in [14], in [16], in [18] and in data set [19] was 100% in each case. For the same compound, the survival at 11 mg/kg in [6] turned out to be 100%; in data set [10] it was 80%; in data set [15], 0%. Also, the survival at 0.4 mg/kg in [7] amounted to 100%. Further, the survival at 1.2 mg/kg in [25] came out at 100%; in data set [26], 0%. For the same compound, the survival at 0.1 mg/kg was 100% in [9] and 0% in data set [11]. Further, the ED90 in data set [21] came out at 3.3 mg/kg.
